No end group written: not given here. *: point of attachment. Octanoyl = CCCCCCCC(=O)*
Legend:
[1] = Ghrl-stability evaluation; assay type: physicochemical; conditions: Ghrl 1 mg/mL, physiological pH, 4–60°C, up to 48 hours, HPLC/UV
Outline: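 Ghrelin at 1 mg/mL was held at 4, 25, 37 and 60°C in water, PBS pH 7.4, HBSS pH 7.4 and pharmacopoeial buffers from pH 2 to 10.4 (PBS, acetate, phosphate, boric acid, borate). Samples were drawn at 0.5–6, 24 and 48 h. Remaining peptide was quantified by reversed-phase HPLC/UV on an ODS column at 37°C, using water/acetonitrile mobile phases with 0.1% TFA.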

[2] = Isothermal titration calorimetry of Ghrl with AL-free; assay type: binding; conditions: ITC, AL-free 10 mg/mL injected into Ghrl 1 mg/mL, PBS pH 7.4, 26°C, mean of n=2
Outline: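 Empty anionic liposomes (10 mg/mL in PBS pH 7.4) were injected stepwise into ghrelin (1 mg/mL in PBS) in the measuring cell. Each injection lasted 14.5 s, with 600 s spacing until steady state. Solutions were degassed beforehand, water served as reference and stirring was 300 rpm. A PBS-only blank was titrated. Heats were fitted to a cumulative model for K, ΔG, ΔH and TΔS. The titration was done twice and averaged.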

[3] = human plasma; cited from earlier work
[4] = cited from earlier work

In the case of “ghrelin (GSS(Octanoyl)FLSPEHQRVQQRKESKKPPAKLQPR; UniProt Q9UBU3 24-51, looked up) [Ghrl]”, the “Stability of Ghrl on prolonged heating” value [1] is given as “without any degradation”, the “Binding coefficient K” value [2] is given as 0.875 mM⁻¹ and the “plasmatic half-life t½” value [3] is given as 9 to 13 min. For the same substance, the isoelectric point [4] was 11.5.

From PMC5713684 (International Journal of Nanomedicine, 2017)
